Laboratory results reported in ChEMBL document CHEMBL3396970, “Synthesis and biological evaluation of novel 2,3-disubstituted quinoxaline derivatives as antileishmanial and antitrypanosomal agents” (Eur J Med Chem, 2015).

How the values were obtained:
Leishmania amazonensis = experiment: Antileishmanial activity against promastigote stage of Leishmania amazonensis WHOM/BR/75/JOSEFA after 72 hrs by hemocytometry; format: functional, organism-based
Trypanosoma cruzi [1] = experiment: Antitrypanosomal activity against epimastigote stage of Trypanosoma cruzi Y after 96 hrs by hemocytometry; format: functional, organism-based
How it was run: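 Log-phase parasites (promastigotes 3-day, Warren's medium + 10% FBS, 25°C; epimastigotes 4-day, LIT + 10% FBS, 28°C) seeded at 1 × 10^6 cells/mL with compound (0.1-100 µM; DMSO ≤1%). Promastigotes read at 72 h, epimastigotes at 96 h, by hemocytometer counting. IC50 by nonlinear regression.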

[2] = Selectivity ratio of CC50 for mouse J774A1 cells to IC50 for promastigote stage of Leishmania amazonensis WHOM/BR/75/JOSEFA; format: ADME, cell-based, J774.A1; conditions: read-out: Ratio CC50/IC50
[3] = Selectivity ratio of CC50 for monkey LLC-MK2 cells to IC50 for epimastigote stage of epimastigote stage of Trypanosoma cruzi Y; format: ADME, cell-based; conditions: read-out: Ratio CC50/IC50
Trypanosoma cruzi [4] = experiment: Antitrypanosomal activity against trypomastigote stage of Trypanosoma cruzi Y infected in monkey LLC-MK2 cells after 96 hrs by Pizzi-Brener method; format: functional, organism-based
[5] = Selectivity ratio of CC50 to IC50 for promastigote stage of Leishmania amazonensis WHOM/BR/75/JOSEFA; design: reference not given here
[6] = Selectivity ratio of CC50 for monkey LLC-MK2 cells to IC50 for epimastigote stage of epimastigote stage of Trypanosoma cruzi Y

IC50 (Leishmania amazonensis) | IC50 (Trypanosoma cruzi [1]) | EC50 (Trypanosoma cruzi [4]) | Compound | selectivity ratio [2] | selectivity ratio [3] | selectivity ratio [5] | selectivity ratio [6]
8.9 µM | 35.7 µM |  | Cc1ccc(-c2nc3ccccc3nc2-c2ccccc2)cc1 |  |  |  | 
12.8 µM | 21.5 µM |  | COc1ccc(-c2nc3ccccc3nc2-c2ccccc2)cc1 |  |  |  | 
21.1 µM | > 100 µM |  | c1ccc(-c2nc3ccccc3nc2-c2ccccc2)cc1 |  |  |  | 
29.6 µM | 10.8 µM | > 50 µM | CSC(=C[N+](=O)[O-])SC | 6 | 18.3 | 6 | 18.3
27.9 µM | 32 µM |  | COc1cccc(N/C(=C\[N+](=O)[O-])SC)c1 |  |  |  | 
24.1 µM | 11.4 µM |  | CS/C(=C/[N+](=O)[O-])Nc1ccccc1 |  |  |  | 
28.7 µM | 39 µM |  | COc1ccc(N/C(=C\[N+](=O)[O-])SC)cc1 |  |  |  | 
42.3 µM | 61.9 µM |  | CS/C(=C/[N+](=O)[O-])Nc1ccc2c(c1)OCCO2 |  |  |  | 
41.5 µM | 67.3 µM |  | CS/C(=C/[N+](=O)[O-])Nc1ccc(O)cc1 |  |  |  | 
33 µM | 20.4 µM |  | CS/C(=C/[N+](=O)[O-])Nc1ccc(Br)cc1 |  |  |  | 
21.9 µM | 70.1 µM |  | CS/C(=C/[N+](=O)[O-])NC1CCCCC1 |  |  |  | 
19.7 µM | 19.7 µM |  | CS/C(=C/[N+](=O)[O-])Nc1ccc(F)cc1 |  |  |  | 
73.6 µM | > 100 µM | > 50 µM | CS/C(=C/[N+](=O)[O-])NCCCCO | 11.1 |  | 11.1 | 
> 100 µM | 90.1 µM | > 50 µM | CS/C(=C/[N+](=O)[O-])NCCCO |  | 9.6 |  | 9.6
21.3 µM | 25.8 µM | > 50 µM | CS/C(=C/[N+](=O)[O-])Nc1ccc(Cl)cc1 | 6.9 | 7.3 | 6.9 | 7.3
93.6 µM | 38.7 µM | > 50 µM | COc1ccc2nc(Cl)c(SC)nc2c1 | 9.8 | 19.3 | 9.8 | 19.3
74.1 µM | 52.9 µM | > 50 µM | CSc1nc2ccccc2nc1Cl | 13.5 | 8.1 | 13.5 | 8.1
> 100 µM | > 100 µM | > 50 µM | COc1ccc2nc(SC)c(Cl)nc2c1 |  |  |  | 
57.9 µM | 47.8 µM | > 50 µM | CSc1nc2ccc(Br)cc2nc1Cl | 7.4 | 9.2 | 7.4 | 9.2
45.3 µM | 39.4 µM | > 50 µM | CSc1nc2ccc(Cl)cc2nc1Cl | 22.1 | 16.1 | 22.1 | 16.1
> 100 µM | > 100 µM |  | COc1ccc2nc(-c3ccccc3)c(SC)nc2c1 |  |  |  | 
> 100 µM | > 100 µM |  | CSc1nc2ccccc2nc1-c1ccccc1 |  |  |  | 

IC50 (Leishmania amazonensis) | IC50 (Trypanosoma cruzi [1]) | EC50 (Trypanosoma cruzi [4]) | Compound | selectivity ratio [2] | selectivity ratio [3] | selectivity ratio [5] | selectivity ratio [6]
40.5 µM | > 100 µM |  | COc1ccc(-c2nc3cc(OC)ccc3nc2-c2ccccc2)cc1 |  |  |  | 
24.3 µM | 36 µM |  | Cc1ccc(-c2nc3cc(Cl)ccc3nc2-c2ccccc2)cc1 |  |  |  | 
6.2 µM | 40.3 µM | > 50 µM | c1ccc(-c2nc3ccccc3nc2-c2ccc(OCCN3CCOCC3)cc2)cc1 | 8.7 | 4.6 | 8.7 | 4.6
31.5 µM | 43.8 µM | > 50 µM | COc1ccc(-c2nc3ccc(Cl)cc3nc2-c2ccccc2)cc1 | 9.5 | 6.5 | 9.5 | 6.5
28.1 µM | 42.7 µM | > 50 µM | Clc1ccc2nc(-c3ccccc3)c(-c3ccccc3)nc2c1 | 6.6 | 6.1 | 6.6 | 6.1
5.3 µM | 54 µM | > 50 µM | Clc1cc2nc(-c3ccccc3)c(-c3ccccc3)nc2cc1Cl | 38.5 | 8.7 | 38.5 | 8.7
22.2 µM | 83.4 µM | > 50 µM | Cc1ccc(-c2nc3cc(Cl)c(Cl)cc3nc2-c2ccccc2)cc1 | 3.2 | 1.3 | 3.2 | 1.3
5.7 µM | 39.2 µM | > 50 µM | Oc1ccc(-c2nc3ccccc3nc2-c2ccc(OCCN3CCCCC3)cc2)cc1 | 8.2 | 1 | 8.2 | 1
42.8 µM | 83.6 µM | > 50 µM | COc1ccc2nc(N(C)C)c(SC)nc2c1 | 5.9 | 6.2 | 5.9 | 6.2
35.2 µM | 86.7 µM | > 50 µM | CCCCNc1nc2ccc(OC)cc2nc1SC | 2.1 | 3.1 | 2.1 | 3.1
82.9 µM | > 100 µM | > 50 µM | COc1ccc2nc(NCCO)c(SC)nc2c1 | 5 |  | 5 | 
75.9 µM | 93.1 µM | > 50 µM | CCCCNc1nc2ccccc2nc1SC | 1.9 | 1.2 | 1.9 | 1.2
96.2 µM | > 100 µM | > 50 µM | CSc1nc2ccccc2nc1NCCO | 2.9 |  | 2.9 | 
29.8 µM | 30.5 µM | > 50 µM | COc1ccc2nc(NC3CCCCC3)c(SC)nc2c1 | 1.2 | 8.5 | 1.2 | 8.5
30.2 µM | 69.2 µM | > 50 µM | CCCCNc1nc2cc(OC)ccc2nc1SC | 3.5 | 1.1 | 3.5 | 1.1
> 100 µM | > 100 µM | > 50 µM | COc1ccc2nc(SC)c(NCCO)nc2c1 |  |  |  | 
21.5 µM | 41 µM | > 50 µM | COc1ccc2nc(SC)c(NC3CCCCC3)nc2c1 | 2.4 | 1.8 |  | 
> 100 µM | > 100 µM | > 50 µM | CSc1nc2ccc(Br)cc2nc1NCCO |  |  |  | 
> 100 µM | 52.3 µM | > 50 µM | CSc1nc2ccc(Cl)cc2nc1NC1CCCCC1 |  | 4.8 |  | 4.8
> 100 µM | 66.8 µM | > 50 µM | CCCCNc1nc2cc(OC)ccc2nc1-c1ccccc1 |  | 12.5 |  | 12.5
72.8 µM | > 100 µM | > 50 µM | COc1ccc2nc(-c3ccccc3)c(NCCO)nc2c1 | 4.8 |  | 4.8 | 
